One compound from ChEMBL document CHEMBL4725355, “Design, Synthesis, and Preclinical Evaluation of 3-Methyl-6-(5-thiophenyl)-1,3-dihydro-imidazo[4,5-b]pyridin-2-ones as Selective GluN2B Negative Allosteric Modulators for the Treatment of Mood Disorders” (J Med Chem, 2020) can be followed below.

A value given as a limit tells only on which side of the number the result lay.

The nature of data set [1]: Ex vivo receptor occupancy at GluN2B in Sprague-Dawley rat assessed as 3-[3H] 1-(azetidin-1-yl)-2-[6-(4-fluoro-3-methyl-phenyl)pyrrolo[3,2-b]pyridin-1-yl]-ethanone labelling at 3 mg/kg, po measured after 0.5 hrs by autoradiography. It counts as functional. In a few lines:
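Rats dosed orally at 3 mg/kg in 20% HP-β-CD; brains taken at 0.5, 2 and 6 h. Ex vivo autoradiography of brain slices with the ³H pyrrolo[3,2-b]pyridine GluN2B tracer. Labelling expressed relative to matching brain areas of vehicle-treated animals; n=2, ± SEM.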

Data set [2] can be described thus: Toxicity in Sprague-Dawley rat assessed as change in behavior at 500 mg/kg/day, po administered as nanosuspension measured after 2 days. The settings on record: in vivo, 48 h, time 2 day. Format: organism-based. The essentials:
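Repeated daily oral dosing of a nanosuspension to rats for 14 days, with 500 mg/kg/day as the high dose. Clinical observations were recorded, and animals were moved to individual caging on Day 6.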

A short description of data set [3]: AUC (0 to 24 hrs) in Sprague-Dawley rat at 250 mg/kg, po administered via gavage after 24 hrs using HPMC formulation by LC-MS/MS analysis. Format: ADME, organism-based. Details: route oral, dose 250 mg/kg, time <=24. The settings on record: in vivo. In a few lines: (§1)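 Single oral gavage dose to male Sprague Dawley rats, 3 per dose level. Vehicles were a standard suspension in 5% HPMC (125, 250, 500 or 1000 mg/kg) or a nanosuspension (API:polymer 4:1), with stock diluted in vehicle on the day of dosing (100, 250 or 500 mg/kg). Blood was sampled at time points from 0.5 to 24 h.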

Data set [4] in a line: Volume of distribution at steady state in mouse at 0.5 mg/kg, iv by LC-MS/MS analysis. Format: ADME, organism-based. The settings on record: in vivo, read-out: Vdss.
A short description of data set [5]: Drug level in Sprague-Dawley rat brain cerebellum at 0.03 mg/kg, iv after 60 min by LC-MS/MS analysis. Format: ADME, organism-based. The settings on record: read-out: Drug uptake. The essentials: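 Single i.v. dose of 0.03 mg/kg in 50% (w/v) PEG/water, pH 7.4; rats n=3 per group, killed at 5, 10, 30, 60 and 120 min. Cerebellum, cortex, striatum and hippocampus dissected, weighed and homogenized; drug quantified by LC-MS/MS and normalized to tissue weight. P<0.05 taken as significant versus cerebellum.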

Data set [6] in a line: Negative allosteric modulation of human GluN1a/GluN2A receptor expressed in CHO cells assessed as inhibition of glutamate and glycine-induced calcium flux preincubated for 5 mins followed by glutamate and glycine addition and measured after 5 mins by calcium 5 dye based FLIPR assay. It counts as cell-based. In a few lines:
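Tet-On CHO T-Rex cells expressing hGluN1a with GluN2A, 2B, 2C or 2D, plated at 20,000 cells/well and induced 24 h before the assay in the presence of ketamine. Cells loaded 1 h at room temperature with Calcium 5 dye, pH 7.4 HEPES buffer. Compound added 5 min, then glutamate (~EC80) plus 10 µM glycine for 5 min; FLIPR fluorescence normalized to control wells. Three independent runs in duplicate (two for some).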

Data set [7] addresses T1, Aryl hydrocarbon receptor (Homo sapiens, UniProt P35869).
T1 sequence (P35869 whole entry): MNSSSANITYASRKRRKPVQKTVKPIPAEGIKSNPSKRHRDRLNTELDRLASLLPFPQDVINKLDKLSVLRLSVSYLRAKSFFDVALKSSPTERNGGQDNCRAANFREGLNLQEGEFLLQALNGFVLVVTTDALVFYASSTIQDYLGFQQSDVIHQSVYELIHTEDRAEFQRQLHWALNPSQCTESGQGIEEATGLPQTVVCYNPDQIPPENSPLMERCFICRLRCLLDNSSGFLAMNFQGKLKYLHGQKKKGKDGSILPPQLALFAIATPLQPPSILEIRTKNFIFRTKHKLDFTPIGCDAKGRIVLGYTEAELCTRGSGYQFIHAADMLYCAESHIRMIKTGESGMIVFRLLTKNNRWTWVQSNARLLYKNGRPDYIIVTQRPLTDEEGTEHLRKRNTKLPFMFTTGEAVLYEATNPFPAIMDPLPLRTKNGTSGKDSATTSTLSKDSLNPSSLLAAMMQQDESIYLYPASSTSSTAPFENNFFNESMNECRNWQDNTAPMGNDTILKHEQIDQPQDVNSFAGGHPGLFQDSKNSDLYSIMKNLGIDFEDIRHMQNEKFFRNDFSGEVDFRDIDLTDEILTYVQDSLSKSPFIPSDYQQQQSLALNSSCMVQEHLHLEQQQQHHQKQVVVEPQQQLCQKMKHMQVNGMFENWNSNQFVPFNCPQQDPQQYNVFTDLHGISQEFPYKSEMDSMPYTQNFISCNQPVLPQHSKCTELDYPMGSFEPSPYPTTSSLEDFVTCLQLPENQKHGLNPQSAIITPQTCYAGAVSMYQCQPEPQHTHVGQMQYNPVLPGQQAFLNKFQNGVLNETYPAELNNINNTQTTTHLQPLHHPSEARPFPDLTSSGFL
Briefly: Activation of human AHR expressed in human 1A2-DRE cells assessed as induction of CYP1A by luciferase reporter gene assay relative to control. Format: ADME, cell-based. In a few lines: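 Luciferase reporter lines were used. DPX2 is HepG2 carrying human PXR plus a CYP3A4 promoter-luciferase construct. 1A2-DRE carries human AhR plus a CYP1A2 promoter with 3 DRE copies. Luminescence was read with ONE-Glo. Activation was expressed relative to rifampicin (PXR) or omeprazole (AhR).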
Background: In a reporter assay the amount or activity of a reporter protein is the signal.

Data set [8] can be described thus: Tmax in Sprague-Dawley rat brain at 3 mg/kg, po by LC-MS/MS analysis. It counts as ADME, organism-based. In a few lines:
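Rats dosed orally at 3 mg/kg in 20% HP-β-CD. Brain concentrations were measured over a 6 h time course (0.5, 2, 6 h) alongside ex vivo GluN2B occupancy, n=2.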

The nature of data set [9]: Volume of distribution at steady state in monkey at 0.1 mg/kg, iv by LC-MS/MS analysis. It counts as ADME, organism-based, Macaca mulatta. Particulars: rhesus monkey, in vivo, read-out: Vdss.
Data set [10] can be described thus: Cmax in Sprague-Dawley rat at 250 mg/kg, po administered via gavage after 24 hrs using nanosuspension formulation by LC-MS/MS analysis. It counts as ADME, organism-based. Details: route oral, time 24 hrs, dose 250 mg/kg. Particulars: in vivo. In a few lines:
as §1

As usually defined, the AUC(0-t) is the area under the concentration-time curve up to a stated or last time point. Usually IC50 stands for the concentration that gives 50% inhibition. The Tmax is the time at which the peak concentration occurs. By Cmax is commonly meant the maximum level reached in the sampled fluid or tissue. As to `Cn1c(=O)n(CC(=O)N2CCC2)c2cc(-c3ccc(C(F)(F)F)s3)cnc21`, in data set [1], the Occ is on record as 87%. For the same compound, the Activity result in [2] was “Toxic”; in data set [7], below 20%. The compound further registered an AUC(0-t) in [3] of 19700 ng·h/mL. For the same compound, the values for the Vd in data set [4] and in data set [9] were 3.2 L/kg and 0.8 L/kg, respectively. Also, the concentration at 1 h in data set [5] came out at 11.9 ng/mL. Besides, the IC50 in data set [6] was above 10 µM. Moreover, the Tmax in data set [8] was found to be 30 min. Also, in data set [10], the Cmax is 12500 ng/mL.
